Assay outcomes as filed in PubChem.
APJ antag: antagonists of human APJ apelin receptor; hit rate 0.32% among 330,000; P35414; inhibition, % at 20 µM; CHO-K1 APJ beta-arrestin complementation, luminescence;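 active = inhibition above about 40% at 20 µM, limit read from the data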;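 also: cells challenged with 10 nM apelin-13 agonist together with compound; plate controls were apelin-13 plus DMSO wells for no effect and DMSO wells lacking apelin-13 for full effect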
Target sequence (P35414 whole entry, looked up): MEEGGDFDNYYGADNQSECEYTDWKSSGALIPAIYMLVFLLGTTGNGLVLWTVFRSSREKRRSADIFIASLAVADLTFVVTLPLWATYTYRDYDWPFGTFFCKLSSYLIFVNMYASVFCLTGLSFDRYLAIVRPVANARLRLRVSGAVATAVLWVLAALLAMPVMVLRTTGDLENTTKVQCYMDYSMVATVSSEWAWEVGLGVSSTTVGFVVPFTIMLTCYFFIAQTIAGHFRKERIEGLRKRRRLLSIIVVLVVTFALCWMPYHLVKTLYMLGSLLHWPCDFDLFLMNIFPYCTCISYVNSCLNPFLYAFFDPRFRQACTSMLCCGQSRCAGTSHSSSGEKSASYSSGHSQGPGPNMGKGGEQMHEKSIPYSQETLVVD
CCR6 antag: antagonists of human CCR6 receptor; AID 493098; inhibition, % at 20 µM; P51684; CHO-K1 CCR6 PathHunter beta-arrestin, luminescence, CCL20-stimulated; hit rate 0.49% among 340,000;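 active = compounds whose inhibition of the agonist-driven luminescence signal at 20 µM reaches about 50%, limit read from the data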;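 also: cells stimulated with CCL20 at 14 nM final; plate controls were DMSO with CCL20 for no effect and DMSO without agonist for full effect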
Target sequence (P51684 whole entry, looked up): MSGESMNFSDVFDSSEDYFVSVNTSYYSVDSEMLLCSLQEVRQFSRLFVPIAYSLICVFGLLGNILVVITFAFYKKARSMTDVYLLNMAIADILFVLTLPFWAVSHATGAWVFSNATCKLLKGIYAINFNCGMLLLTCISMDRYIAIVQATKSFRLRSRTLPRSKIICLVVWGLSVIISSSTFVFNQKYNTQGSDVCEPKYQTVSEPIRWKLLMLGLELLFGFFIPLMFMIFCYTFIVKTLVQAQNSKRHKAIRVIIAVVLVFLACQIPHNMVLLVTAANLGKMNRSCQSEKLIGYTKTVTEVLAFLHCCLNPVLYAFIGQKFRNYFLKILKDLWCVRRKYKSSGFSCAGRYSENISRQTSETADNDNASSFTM
CXCR6 block: CXCR6 (human) receptor inhibition | inhibition, % at 20 µM | CHO-K1 PathHunter CXCR6 beta-arrestin, luminescence | hit rate 0.36% among 360,000 | O00574 | AID 602244; in the data active = inhibition above about 34%, passing the limit was not always enough;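 also: antagonist mode with CXCL16 agonist at 10 nM final; 0% = 10 nM CXCL16 with DMSO and 100% = unstimulated wells without agonist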
EBI2 block: blocks human EBI2 receptor beta-arrestin signaling | P32249 | EBI2 beta-arrestin recruitment, luminescence, 7a,25-OHC stimulated | inhibition, % at 5 µM | hit rate 0.81% among 360,000 | AID 651636; in the data active = inhibition above about 38%;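 also: enzyme fragment complementation signal reports receptor beta-arrestin coupling in cells; 0% = agonist plus DMSO wells and 100% = wells without agonist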
APJ agonist: APJ receptor agonism; P35414; CHO-K1 APJ PathHunter beta-arrestin, luminescence; 0% DMSO wells, 100% apelin; activation, % at 20 µM; hit rate 0.11% among 330,000;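 active = activation more than six SD over the plate average, tested at 20 µM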;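 also: 0% = DMSO alone and 100% = apelin-13 at 10 nM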
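Incubation: overnight seeding, 90 min compound at 25 °C, 1 h detection; test system: PathHunter CHO-K1 APJ (AGTRL-1) beta-arrestin reporter cells; amount: 1000 cells/well; doses: one dose, 20 µM compound, 1% DMSO; measured by: beta-gal luminescence; measure: agonist-driven arrestin binding to APJ; benchmarks: negative DMSO alone, positive Apelin-13 at 10 nM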
EBI2 antag conf: EBI2 (human) antagonism, single concentration confirmation; shares compounds with EBI2 block; EBI2 beta-arrestin luminescence, 7a,25-OHC antagonism; inhibition, % at 5 µM; hit rate 29% among 2,400; AID 651997;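 active = inhibition of at least 50%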
EBI2 ag: counter-screen for EBI2 antagonists: EBI2 agonist activity | shares compounds with EBI2 block | EBI2-expressing cells, agonist mode, luminescence, 60 min; 0% vehicle, 100% 7α,25-dihydroxycholesterol control | activation, % at 5 µM | 2,400 tested, under 10 active | AID 652000;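 active = activation of at least 50%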
bGal counter: inhibits E. coli beta-galactosidase, counter-screen for EBI2 antagonists; inhibition, % at 5 µM; purified beta-galactosidase, luminescent Galacton Star, 15 min; hit rate 1% among 2,400; AID 652176; shares compounds with EBI2 block;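 active = replicate-average signal at least 3 plate SD below neutral wells, shown as high inhibition, flagging enzyme-inhibiting false positives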;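 also: 0% = DMSO wells with enzyme and 100% = wells lacking enzyme; higher means stronger loss of beta-gal luminescence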
* marks the source's active call; other numbers are inactive results; nt = no result given. Rows were chosen to be rich in hits. Some 1.5% of all compounds tested hit in one or more screens of this group.

SMILES	APJ antag	CCR6 antag	CXCR6 block	EBI2 block	APJ agonist	EBI2 antag conf	EBI2 ag	bGal counter
C=CCn1c2ccccc2c2nnc(SCCN3CCOCC3)nc21	-15.0	4.6	5.5	10.7	0.8	nt	nt	nt
COc1ccc(Cn2c3ccc(OC)cc3c3nc4ccccc4nc32)cc1	9.1	2.1	-4.3	52.9*	-4.2	21.5	-0.6	-14.0
O=C(Nc1cccc(-c2csc(Nc3cccc(C(F)(F)F)c3)n2)c1)c1ccccc1	-0.6	-1.4	-12.0	46.2*	-0.5	23.4	-1.0	-15.2
O=C1OC(c2ccccc2)Cc2cc(C(=O)N3CCN(c4ccc(F)cc4)CC3)ccc21 (stereo unspecified)	5.2	1.2	-1.3	90.0*	1.1	58.1*	1.0	8.0
Cn1c(NCc2ccco2)nc2c1c(=O)n(Cc1ccc(Cl)c(Cl)c1)c(=O)n2C	-7.7	-0.3	9.6	46.1*	5.1	35.0	0.1	6.3
COc1ccc(OC)c(C(=O)c2ccc(C(=O)Nc3ccc4ccccc4c3)cc2)c1	5.1	2.3	1.6	88.1*	-2.2	54.7*	-0.8	-9.2
COc1ccc(NC(=O)CN2CCN(C3c4ccccc4-c4ccccc43)CC2)cc1	20.9	5.9	-4.0	47.2*	0.5	42.9	-0.2	-15.6
CC(C)N(Cc1ccccc1)C(=O)COC(=O)CCC(=O)c1ccc(F)cc1	-7.9	12.4	7.1	-2.5	1.1	nt	nt	nt
CCOc1ccc2oc(C(=O)N3CCN(c4ccccc4OCC)CC3)c(C)c2c1	14.8	6.7	-7.2	27.1	-1.9	nt	nt	nt
COc1ccc(-c2cc(C3CCN(c4ccc(C(C)=O)cc4[N+](=O)[O-])CC3)[nH]n2)cc1	6.9	18.2	13.5	8.9	0.3	nt	nt	nt
COc1ccc(Cl)cc1NC(=O)C(C)OC(=O)Cn1cc(C(F)(F)F)ccc1=O (stereo unspecified)	25.7	9.0	-5.7	9.9	-1.9	nt	nt	nt
CC(=O)NC(C)(c1ccccc1)c1nc(-c2ccc(F)c(Cl)c2)cs1 (stereo unspecified)	nt	nt	-1.5	23.1	nt	nt	nt	nt
CN(CC(=O)NC(=O)NC(C)(C)C)CC(=O)Nc1ccccc1Cl	3.8	-6.9	6.6	5.4	-3.5	nt	nt	nt
CCOC(=O)/C(C#N)=C/c1c(Oc2cc(C)cc(C)c2)nc2ccccn2c1=O	-1.8	12.0	4.7	50.5*	-1.2	34.2	0.8	1.6
CCCCC(C(=O)NC1CCCC1)N(C(=O)c1snc(C(N)=O)c1N)c1ccc(C)cc1 (stereo unspecified)	11.7	11.0	10.9	50.0*	2.2	48.8	-0.3	5.5
CC1=C(C(=O)OCC2CCCO2)C(c2ccccc2OC(C)C)C2=C(CC(c3ccco3)CC2=O)N1 (stereo unspecified)	12.1	-1.8	12.9	-2.4	-6.3	nt	nt	nt
COC(=O)C1CSC(C(=O)OC)N1C(=O)CN1CCN(c2ccc(OC)cc2)CC1 (stereo unspecified)	-0.4	-9.5	-3.5	0.3	-2.2	nt	nt	nt
COc1cc(Cl)c(CNC[C@H]2O[C@@H](n3cnc4c(=O)[nH]c(N)nc43)[C@H](O)[C@@H]2O)c(Cl)c1O	nt	nt	-8.6	1.5	nt	nt	nt	nt
COc1ccc(CCNC(=O)CCn2c(SCC(=O)N3CCCC3)nc3ccccc3c2=O)cc1OC	16.9	7.8	-16.1	0.4	-0.2	nt	nt	nt
N#Cc1nc(COc2ccc(F)cc2)oc1N1CCC(Cc2ccccc2)CC1	14.1	11.3	10.1	60.1*	-3.4	14.3	-0.1	0.3
O=C(/C=C/c1ccccc1)N1CCN(c2ccc([N+](=O)[O-])c(N3CCOCC3)c2)CC1	17.7	15.1	-3.9	77.7*	4.2	57.8*	-1.5	-7.5
COc1ccc(CSc2ncnc3sccc23)cc1F	11.2	14.3	-2.8	-2.5	-0.2	nt	nt	nt
CCOC(=O)C1=C(O)/C(=C/c2ccccn2)SC1=Nc1ccc(Cl)cc1	20.4	23.8	7.3	88.2*	-1.3	85.7*	1.3	7.8
Cc1c(CCOC(=O)c2ccc(Cl)cc2Cl)sc[n+]1CC(=O)c1ccc(Br)cc1	14.7	37.8	0.1	9.6	-7.1	nt	nt	nt
COc1ccc(C(=O)c2cn(-c3cccc(Br)c3)nc2C(C)=O)cc1	19.7	-3.6	2.7	-2.0	-3.4	nt	nt	nt
SMILES	APJ antag	CCR6 antag	CXCR6 block	EBI2 block	APJ agonist	EBI2 antag conf	EBI2 ag	bGal counter
OC(COc1ccc2cc(Br)ccc2c1)CN1CCCC1 (stereo unspecified)	-1.8	19.6	1.2	20.9	2.7	nt	nt	nt
O=C(CCS(=O)(=O)c1ccc(F)cc1)Nc1nc(-c2ccccn2)cs1	-12.4	3.1	-8.9	-14.1	4.2	nt	nt	nt
CCCN1CCCc2ccccc21	8.8	10.0	3.2	-2.2	-6.8	nt	nt	nt
CCc1nc2ccc(C(=O)NCc3ccc(OC)cc3)cn2c1N(CCC(C)C)CCN(C)C	nt	nt	9.3	-9.5	nt	nt	nt	nt
COc1ccc(-n2c(Cc3cccn3C)nnc2SCC(=O)Nc2ccccc2)cc1	0.7	1.9	-3.1	28.9	-1.6	nt	nt	nt
CN(C)S(=O)(=O)n1cc(/C=C(\NC(=O)c2ccccc2F)C(=O)N2CCOCC2)c2ccccc21	14.0	0.3	7.0	-4.9	-4.6	nt	nt	nt
COc1cccc2sc(Nc3nnc(-c4ccc(F)cc4)o3)nc12	0.6	-4.8	-7.0	-5.9	-2.6	nt	nt	nt
CC(C)c1ccc(S(=O)(=O)N2CCN(C(=O)c3cc(-c4ccccc4)n[nH]3)CC2)cc1	-52.1	20.7	7.8	74.5*	-2.7	34.3	-1.4	-12.3
CCOC(=O)C1CCN(C(=O)COc2cccc(C)c2)CC1	-19.4	9.1	1.7	11.0	-6.1	nt	nt	nt
COc1ccc(S(=O)(=O)N2CCN(C(=O)c3cc(-c4ccccc4OC)n[nH]3)CC2)cc1	-4.3	5.8	-12.6	62.6*	3.1	37.8	1.1	6.8
CSc1ccc(/C=C/C(=O)N2CCN(c3ccccn3)CC2)cc1	3.0	10.3	-2.9	93.1*	-0.7	81.0*	-0.5	-15.2
CC(C)c1ccc(S(=O)(=O)/N=C2/C=C(Sc3ncn[nH]3)C(=O)c3ccccc32)cc1	nt	6.8	9.4	11.1	nt	nt	nt	nt
O=C(c1ccc(Cl)c(Cl)c1)c1cc(-c2ccccn2)c(N2CCOCC2)s1	-4.5	17.0	-1.3	64.8*	0.0	31.2	1.6	3.0
O=C(/C=C/c1ccc(Cl)cc1)Nc1ccc(N2CCCCC2)cc1	-5.1	4.6	2.7	44.0*	-0.2	9.6	-1.0	-2.3
CC1=C(C(=O)OCC2CCCO2)C(c2cccc(C(F)(F)F)c2)C2=C(CC(c3ccco3)CC2=O)N1 (stereo unspecified)	-5.3	7.8	7.1	53.3*	-4.3	30.1	-0.1	4.9
C[C@@H]1CN([C@@H](C)CO)C(=O)CCCn2nncc2CO[C@@H]1CN(C)S(=O)(=O)c1cccc(F)c1	nt	nt	4.1	64.5*	nt	31.8	-0.7	-14.0
CN(Cc1nc(-c2ccc(Cl)cc2)no1)C(=O)CCN1C(=O)[C@H]2CC=CC[C@H]2C1=O	11.9	11.8	-0.4	0.9	-2.3	nt	nt	nt
CC(=O)c1cccc(Nc2nc(-c3cccnc3)cs2)c1	-10.3	2.4	-1.1	20.1	0.3	nt	nt	nt
CC(C)C(NC(=O)C1CCCCC1)C(=O)NCc1ccccn1 (stereo unspecified)	14.3	0.7	2.5	2.5	-3.7	nt	nt	nt
O=C1NC(Cc2ccccc2)c2nc3cc(F)c(F)cc3c(=O)n2-c2cc3ccccc3cc21 (stereo unspecified)	nt	nt	4.0	44.5*	nt	19.5	-1.6	-9.7
